Test results taken from ChEMBL document CHEMBL1145888, “Prazosin-related compounds. Effect of transforming the piperazinylquinazoline moiety into an aminomethyltetrahydroacridine system on the affinity for alpha1-adrenoreceptors” (J Med Chem, 2003).

How the values were obtained:
[1] = molecular target: T1, Alpha-1D adrenergic receptor (Homo sapiens, UniProt P25100); experiment: Binding affinity measured in CHO cells expressing human cloned Alpha-1D adrenergic receptor expressed as pKi; assay type: cell-based
T1 sequence (P25100 whole entry): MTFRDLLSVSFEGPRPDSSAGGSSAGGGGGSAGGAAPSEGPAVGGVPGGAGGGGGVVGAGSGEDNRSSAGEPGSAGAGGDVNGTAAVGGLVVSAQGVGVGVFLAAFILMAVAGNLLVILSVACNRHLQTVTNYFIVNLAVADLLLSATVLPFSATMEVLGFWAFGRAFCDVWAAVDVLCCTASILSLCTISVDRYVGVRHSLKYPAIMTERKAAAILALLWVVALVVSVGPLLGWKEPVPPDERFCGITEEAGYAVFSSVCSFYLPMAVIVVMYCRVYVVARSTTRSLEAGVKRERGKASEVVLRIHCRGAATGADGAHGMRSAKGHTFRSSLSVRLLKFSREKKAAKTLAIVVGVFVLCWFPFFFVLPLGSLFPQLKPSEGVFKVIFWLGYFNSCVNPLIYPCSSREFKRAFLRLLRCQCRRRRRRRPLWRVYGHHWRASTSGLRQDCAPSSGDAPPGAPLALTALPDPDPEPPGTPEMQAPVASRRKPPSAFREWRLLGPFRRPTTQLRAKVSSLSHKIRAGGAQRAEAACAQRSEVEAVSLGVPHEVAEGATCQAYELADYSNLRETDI

[2] = molecular target: T2, Alpha-1A adrenergic receptor (Homo sapiens, UniProt P35348); experiment: Binding affinity measured in CHO cells expressing human cloned Alpha-1A adrenergic receptor expressed as pKi; assay type: cell-based
T2 sequence (P35348 whole entry): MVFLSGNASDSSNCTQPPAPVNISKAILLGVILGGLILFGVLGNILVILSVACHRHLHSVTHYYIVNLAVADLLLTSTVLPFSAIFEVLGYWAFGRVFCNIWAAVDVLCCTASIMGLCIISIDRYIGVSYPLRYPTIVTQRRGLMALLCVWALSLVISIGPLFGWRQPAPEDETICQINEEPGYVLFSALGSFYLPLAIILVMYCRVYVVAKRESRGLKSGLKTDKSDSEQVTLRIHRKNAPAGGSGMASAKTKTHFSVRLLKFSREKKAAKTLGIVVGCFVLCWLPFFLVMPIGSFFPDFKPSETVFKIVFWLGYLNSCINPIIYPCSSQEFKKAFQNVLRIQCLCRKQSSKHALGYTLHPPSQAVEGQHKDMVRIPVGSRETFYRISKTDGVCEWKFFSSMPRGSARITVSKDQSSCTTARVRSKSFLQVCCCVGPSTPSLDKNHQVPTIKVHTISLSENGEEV

[3] = molecular target: T3, Alpha-1B adrenergic receptor (Homo sapiens, UniProt P35368); experiment: Binding affinity measured in CHO cells expressing human cloned Alpha-1B adrenergic receptor expressed as pKi; assay type: cell-based
T3 sequence (P35368 whole entry): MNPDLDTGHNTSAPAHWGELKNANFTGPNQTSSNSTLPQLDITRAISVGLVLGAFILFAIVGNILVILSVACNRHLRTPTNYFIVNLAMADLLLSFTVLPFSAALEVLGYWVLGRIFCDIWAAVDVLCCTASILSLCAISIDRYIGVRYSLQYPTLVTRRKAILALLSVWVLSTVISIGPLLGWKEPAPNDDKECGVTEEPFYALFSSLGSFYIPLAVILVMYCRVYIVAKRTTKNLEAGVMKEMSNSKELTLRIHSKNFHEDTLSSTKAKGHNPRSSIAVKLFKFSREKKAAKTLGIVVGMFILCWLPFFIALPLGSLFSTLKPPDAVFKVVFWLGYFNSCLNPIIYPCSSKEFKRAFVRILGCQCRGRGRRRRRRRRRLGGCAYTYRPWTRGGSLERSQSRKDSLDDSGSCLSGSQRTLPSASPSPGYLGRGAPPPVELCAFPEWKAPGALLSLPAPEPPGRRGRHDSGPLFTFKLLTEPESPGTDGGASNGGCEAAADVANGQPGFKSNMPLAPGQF

[4] = molecular target: T4, Alpha-1B adrenergic receptor (Rattus norvegicus) (UniProt P15823); experiment: Affinity was evaluated against Alpha-1B adrenoceptor in isolated rat spleen expressed as pKB; assay type: tissue-based
T4 sequence (whole entry): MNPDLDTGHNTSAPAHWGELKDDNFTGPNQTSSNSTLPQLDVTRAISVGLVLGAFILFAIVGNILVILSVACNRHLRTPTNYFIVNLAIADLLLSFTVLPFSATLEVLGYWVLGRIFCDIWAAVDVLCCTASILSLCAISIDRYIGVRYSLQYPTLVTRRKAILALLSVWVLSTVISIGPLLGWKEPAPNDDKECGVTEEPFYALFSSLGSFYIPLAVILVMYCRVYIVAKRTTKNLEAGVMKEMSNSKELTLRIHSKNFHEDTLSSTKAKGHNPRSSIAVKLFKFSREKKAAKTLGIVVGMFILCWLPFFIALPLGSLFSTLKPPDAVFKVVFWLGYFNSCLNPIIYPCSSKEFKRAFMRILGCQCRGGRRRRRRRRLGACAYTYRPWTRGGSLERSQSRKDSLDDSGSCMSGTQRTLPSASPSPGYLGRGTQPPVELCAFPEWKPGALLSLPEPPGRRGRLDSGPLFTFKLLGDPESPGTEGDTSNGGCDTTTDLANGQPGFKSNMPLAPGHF
How it was run: (§1)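 Isolated rat tissue; isometric contractions recorded via force transducer, with parallel tissues receiving no antagonist to check for sensitivity drift. A control agonist cumulative concentration-response curve was run, then antagonist equilibrated 30 min before a repeat curve. Responses were taken as % of the control maximum. pKB (±SE) was calculated by van Rossum at one concentration (0.1-10 µM range), each tested 4-5 times.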

[5] = molecular target: T5, Alpha-1D adrenergic receptor (Rattus norvegicus) (UniProt P23944); details: Aorta
T5 sequence (whole entry): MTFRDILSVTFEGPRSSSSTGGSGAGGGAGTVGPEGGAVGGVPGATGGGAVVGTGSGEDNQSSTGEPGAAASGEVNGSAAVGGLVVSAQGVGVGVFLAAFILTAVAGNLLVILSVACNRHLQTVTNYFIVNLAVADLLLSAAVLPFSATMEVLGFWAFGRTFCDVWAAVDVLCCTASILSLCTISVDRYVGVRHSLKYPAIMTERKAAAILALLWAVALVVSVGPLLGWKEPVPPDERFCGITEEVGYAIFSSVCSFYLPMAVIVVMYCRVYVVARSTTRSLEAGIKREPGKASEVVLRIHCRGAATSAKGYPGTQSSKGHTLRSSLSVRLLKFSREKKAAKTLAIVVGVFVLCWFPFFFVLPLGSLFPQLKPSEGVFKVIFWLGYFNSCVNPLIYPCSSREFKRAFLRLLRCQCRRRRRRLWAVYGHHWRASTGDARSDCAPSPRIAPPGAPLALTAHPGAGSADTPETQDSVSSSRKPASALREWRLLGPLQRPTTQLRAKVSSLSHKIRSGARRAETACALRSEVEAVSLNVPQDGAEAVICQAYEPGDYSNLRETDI

[6] = molecular target: T6, Alpha-1A adrenergic receptor (Rattus norvegicus) (UniProt P43140); details: Vas deferens
T6 sequence (whole entry): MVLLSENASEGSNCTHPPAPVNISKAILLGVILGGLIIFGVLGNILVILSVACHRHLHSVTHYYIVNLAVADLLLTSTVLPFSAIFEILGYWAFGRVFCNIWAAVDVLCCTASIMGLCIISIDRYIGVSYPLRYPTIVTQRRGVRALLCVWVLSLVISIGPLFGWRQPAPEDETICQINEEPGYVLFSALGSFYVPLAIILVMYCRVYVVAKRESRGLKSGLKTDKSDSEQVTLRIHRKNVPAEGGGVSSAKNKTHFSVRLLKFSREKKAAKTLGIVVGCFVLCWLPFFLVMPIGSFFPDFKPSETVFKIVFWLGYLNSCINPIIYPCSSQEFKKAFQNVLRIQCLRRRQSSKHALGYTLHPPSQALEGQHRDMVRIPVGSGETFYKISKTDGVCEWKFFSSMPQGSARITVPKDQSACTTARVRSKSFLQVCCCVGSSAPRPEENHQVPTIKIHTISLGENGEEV

[7] = molecular target: T5, Alpha-1D adrenergic receptor (Rattus norvegicus); experiment: Affinity was evaluated against Alpha-1D adrenergic receptor in isolated rat aorta expressed as pKB; assay type: tissue-based; how it was run: as §1
[8] = molecular target: T4, Alpha-1B adrenergic receptor (Rattus norvegicus); experiment: Affinity was evaluated against Alpha-1B adrenergic receptor in isolated rat spleen expressed as pKB; assay type: tissue-based; how it was run: as §1

| Ki [1] | Ki [2] | Ki [3] | pKB [4] | pKB [5] | pKB [6] | pKB [7] | pKB [8] | SMILES |
| --- | --- | --- | --- | --- | --- | --- | --- | --- |
| 0.2 µM | 0.977 µM | 0.0398 µM | 7.2 | 6.39 | 5.7 |  |  | COc1cc2nc3c(c(N)c2cc1OC)CCC(CNCCOc1c(OC)cccc1OC)C3 (configuration not stated) |
|  |  |  | 8.2 | 8.85 | 9.48 |  |  | COc1cccc(OC)c1OCCNCC1COc2ccccc2O1 (configuration not stated) |
|  |  |  | 6.92 | 6.94 | 6.34 |  |  | COc1cc2nc3c(c(N)c2cc1OC)CCCC(CNC(=O)c1ccco1)C3 (configuration not stated) |
| 1.15 µM | 2.57 µM | 0.295 µM | 6.95 | 6.41 | 5.76 |  |  | COc1cc2nc3c(c(O)c2cc1OC)CCC(CNC(=O)c1ccco1)C3 (configuration not stated) |
| 0.0191 µM | 0.0851 µM | 0.00891 µM | 7.2 |  | 6.08 | 6.67 |  | COc1cc2nc3c(c(N)c2cc1OC)CCC(CNC(=O)c1ccc(C(F)(F)F)cc1)C3 (configuration not stated) |
| 0.0251 µM | 0.0316 µM | 0.0126 µM | 7.36 |  | 7.16 | 7.58 |  | COc1cc2nc3c(c(N)c2cc1OC)CCC(CNC(=O)c1cccc(C(F)(F)F)c1)C3 (configuration not stated) |
| 0.0245 µM | 0.288 µM | 0.00741 µM | 7.33 |  | 6.47 | 6.85 |  | COc1cc2nc3c(c(N)c2cc1OC)CCC(CNC(=O)c1ccccc1C(F)(F)F)C3 (configuration not stated) |
| 0.2 µM | 0.158 µM | 0.0794 µM | 6.82 |  | 6.26 | 6.11 |  | COc1cc2nc3c(c(N)c2cc1OC)CC(CNC(=O)c1ccco1)C3 (configuration not stated) |
| 0.0158 µM | 0.0955 µM | 0.0123 µM |  | 7.47 | 6.52 |  | 7.3 | COc1cc2nc3c(c(N)c2cc1OC)CCC(CNC(=O)c1ccco1)C3 (configuration not stated) |
| 0.389 µM | 1.7 µM | 0.219 µM | 7.05 |  | 6.24 | 5.92 |  | COc1cc2nc3c(c(O)c2cc1OC)CCC(CNCCOc1c(OC)cccc1OC)C3 (configuration not stated) |
|  |  |  | 7.19 |  | 6.67 | 6.63 |  | COc1cc2nc3c(c(N)c2cc1OC)CCC(CNC(=O)c1ccccc1)C3 (configuration not stated) |
